We go through one molecule from ChEMBL document CHEMBL4346661, “Design, synthesis and evaluation of novel diaryl-1,5-diazoles derivatives bearing morpholine as potent dual COX-2/5-LOX inhibitors and antitumor agents” (Eur J Med Chem, 2019).

The subject of data set [1] is MCF7. Put plainly: Antiproliferative activity against human MCF7 cells incubated for 48 hrs by MTT assay. Format: functional, cell-based. Conditions: MCF7, 48 h. The method in brief: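 MTT assay on F10 (murine melanoma), HeLa, A549, MCF-7 and 293T (human renal epithelium) cells. IC50 given as mean ± SD of three independent experiments.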
Background: Tetrazolium assays rely on reduction of a dye to a coloured formazan, in cell work by metabolically active cells.

For data set [2], the species on record is Homo sapiens. Put plainly: Selectivity index, ratio of IC50 for COX1 (unknown origin) to IC50 for COX2 (unknown origin). Put shortly: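 Ratio of COX-1 IC50 to COX-2 IC50, from human COX-1 and human COX-2 inhibitor screening assay kits. Each IC50 is the concentration giving 50% enzyme inhibition, taken as the mean of four determinations.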
The subject of data set [3] is B16-F10. The experiment in a line: Induction of apoptosis in mouse B16F10 cells assessed as early apoptosis cells at 3.125 uM incubated for 48 hrs in presence of apoptosis inhibitor z-VAD-fmk by Annexin-V-FITC/propidium iodide staining-based flow cytometric analysis (reference value: 3.83%). The data set is classed as functional.
Data set [4] concerns B16-F10. Put plainly: Induction of apoptosis in mouse B16F10 cells assessed as viable cells at 3.125 uM incubated for 48 hrs in presence of apoptosis inhibitor z-VAD-fmk by Annexin-V-FITC/propidium iodide staining-based flow cytometric analysis (reference value: 92.5%). The data set is classed as functional. Conditions: B16-F10, 48 h, read-out: Activity.
Data set [5] relates to B16-F10. Put plainly: Induction of apoptosis in mouse B16F10 cells assessed as early apoptosis cells at 12.5 uM incubated for 48 hrs by Annexin-V-FITC/propidium iodide staining-based flow cytometric analysis (reference value: 2.93%). Format: functional. The method in brief:
(§1)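 F10 cells were exposed to 0, 3.125, 6.25, 12.5 or 25 µM for 48 h. Cells were stained with Annexin V/PI and read by flow cytometry. Data are mean ± SD of three independent experiments.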

In data set [6] the test system is B16-F10. The experiment in a line: Induction of apoptosis in mouse B16F10 cells assessed as viable cells at 12.5 uM incubated for 48 hrs by Annexin-V-FITC/propidium iodide staining-based flow cytometric analysis (reference value: 94%). The data set is classed as functional. Particulars: B16-F10, 48 h, read-out: Activity. The method in brief:
as §1
On the technique in general: In flow cytometry, cells or beads pass a laser one at a time.

Data set [7] deals with B16-F10. The experiment in a line: Induction of apoptosis in mouse B16F10 cells assessed as necrosis cells at 25 uM incubated for 48 hrs by Annexin-V-FITC/propidium iodide staining-based flow cytometric analysis (reference value: 0.186%). Format: functional. Put shortly: as §1
For data set [8], the system named is B16-F10. The experiment in a line: Induction of apoptosis in mouse B16F10 cells assessed as viable cells at 3.125 uM incubated for 48 hrs by Annexin-V-FITC/propidium iodide staining-based flow cytometric analysis (reference value: 94%). Particulars: B16-F10, 48 h, read-out: Activity. Format: functional. Put shortly:
as §1

The nature of data set [9]: Toxicity in mouse B16F10 cells implanted in nude mouse assessed as change in body weight at 20 to 40 mg/kg, ip administered once per 2 days for 14 days. The data set is classed as organism-based. Conditions: in vivo. The method in brief:
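Nude mice carried subcutaneous right-flank xenografts of 5×10^6 F10 cells. At about 100 mm3 tumor size they were randomized into groups of six (twenty-four mice, four groups): vehicle or 20 or 40 mg/kg, given intraperitoneally once every two days for two weeks. Body weight was tracked during treatment.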

Data set [10] deals with B16-F10. The experiment in a line: Induction of apoptosis in mouse B16F10 cells assessed as necrosis cells at 12.5 uM incubated for 48 hrs in presence of apoptosis inhibitor z-VAD-fmk by Annexin-V-FITC/propidium iodide staining-based flow cytometric analysis (reference value: 0.558%). The data set is classed as functional.
For data set [11], the system named is B16-F10. The experiment in a line: Induction of apoptosis in mouse B16F10 cells assessed as viable cells at 6.25 uM incubated for 48 hrs in presence of apoptosis inhibitor z-VAD-fmk by Annexin-V-FITC/propidium iodide staining-based flow cytometric analysis (reference value: 92.5%). Format: functional. Conditions: B16-F10, 48 h, read-out: Activity.

As to `NS(=O)(=O)c1ccc(-n2nc(C(=O)NCCCN3CCOCC3)cc2-c2ccc(C(F)(F)F)cc2)cc1`, the IC50 (in general, the concentration at which inhibition is half-maximal) in [1] was 7.65 µM. Further, the Ratio IC50 in [2] stood at 189. Besides, the Activity in data set [3] is on record as 4.31%; in data set [5] it was 20.5%; in data set [7], 1.33%; in data set [9] it was “Non-Toxic”; in data set [10], 0.105%. Also, the viability at 3.125 µM is 90.9% in data set [4] and 86.5% in data set [8]. In addition, the viability at 12.5 µM in data set [6] was determined as 73.7%. The viability at 6.25 µM in [11] stood at 88.8%.
